In ChEMBL document CHEMBL1142888, “Synthesis, antimicrobial, and anti-inflammatory activities of novel 2-(1-adamantyl)-5-substituted-1,3,4-oxadiazoles and 2-(1-adamantylamino)-5-substituted-1,3,4-thiadiazoles” (2007):
In brackets after ≈: the same amount, converted by molar mass.

Legend:
Assay type in all cases: functional
Staphylococcus aureus [1] = experiment: Antimicrobial activity against Staphylococcus aureus IFO 3060 at 200 ug/disc after 24 hrs; conditions: IFO 3060, 24 h, read-out: IZ
Bacillus subtilis [2] = experiment: Antimicrobial activity against Bacillus subtilis IFO 3007 at 200 ug/disc after 24 hrs; conditions: IFO 3007, 24 h, read-out: IZ
Escherichia coli [3] = experiment: Antimicrobial activity against Escherichia coli IFO 3301 at 200 ug/disc after 24 hrs; conditions: IFO 3301, 24 h, read-out: IZ
Pseudomonas aeruginosa = experiment: Antimicrobial activity against Pseudomonas aeruginosa IFO 3448 at 200 ug/disc; conditions: read-out: IZ
Candida albicans [4] = experiment: Antimicrobial activity against Candida albicans IFO 0583 at 200 ug/disc after 48 hrs; conditions: IFO 0583, 48 h, read-out: IZ
Rattus norvegicus [5] = experiment: Antiinflammatory effect on carrageenan-induced paw oedema Sprague-Dawley rat assessed as reduction of paw oedema at 20 mg/kg, ip; design: scale not given: the % may be the effect or the level left; conditions: route intraperitoneal
In short: (§1)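 Rats in groups of five, acclimatised two days, given compound (20, 40, 60 mg/kg) or indomethacin (10 mg/kg) i.p. as suspension in 1 ml 0.5% aqueous carboxymethyl cellulose 1 h before 0.1 ml 1% carrageenin in saline into right hind plantar tissue; left paw got saline. Paw volume by water plethysmometer at 4 h; % protection vs vehicle control; mean ± S.E.M., Student's t test.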

Rattus norvegicus [6] = experiment: Antiinflammatory effect on carrageenan-induced paw oedema Sprague-Dawley rat assessed as reduction of paw oedema at 40 mg/kg, ip; design: scale not given: the % may be the effect or the level left; conditions: route intraperitoneal; in short: as §1
Rattus norvegicus [7] = experiment: Antiinflammatory effect on carrageenan-induced paw oedema Sprague-Dawley rat assessed as reduction of paw oedema at 60 mg/kg, ip; design: scale not given: the % may be the effect or the level left; conditions: route intraperitoneal; in short: as §1
Candida albicans [8] = experiment: Antimicrobial activity against Candida albicans IFO 0583 after 48 hrs; conditions: IFO 0583, 48 h
Staphylococcus aureus [9] = experiment: Antimicrobial activity against Staphylococcus aureus IFO 3060 after 24 hrs; conditions: IFO 3060, 24 h
Bacillus subtilis [10] = experiment: Antimicrobial activity against Bacillus subtilis IFO 3007 after 24 hrs; conditions: IFO 3007, 24 h
Escherichia coli [11] = experiment: Antimicrobial activity against Escherichia coli IFO 3301 after 24 hrs; conditions: IFO 3301, 24 h
Rattus norvegicus [12] = experiment: Antiinflammatory effect on carrageenan-induced paw oedema Sprague-Dawley rat assessed as reduction of paw oedema at 10 mg/kg, ip; design: scale not given: the % may be the effect or the level left; conditions: route intraperitoneal; in short: as §1
Candida albicans [13] = experiment: Antimicrobial activity against Candida albicans IFO 0583 at 100 ug/disc after 48 hrs; conditions: IFO 0583, 48 h, read-out: IZ

Compound	zone of inhibition at 200 µg/disc (Staphylococcus aureus [1]) [mm]	zone of inhibition at 200 µg/disc (Bacillus subtilis [2]) [mm]	zone of inhibition at 200 µg/disc (Escherichia coli [3]) [mm]	zone of inhibition at 200 µg/disc (Pseudomonas aeruginosa) [mm]	zone of inhibition at 200 µg/disc (Candida albicans [4]) [mm]	Activity (Rattus norvegicus [5]) [%]	Activity (Rattus norvegicus [6]) [%]	Activity (Rattus norvegicus [7]) [%]	MIC (Candida albicans [8]) [µg/mL]	MIC (Staphylococcus aureus [9]) [µg/mL]	MIC (Bacillus subtilis [10]) [µg/mL]	MIC (Escherichia coli [11]) [µg/mL]	Activity (Rattus norvegicus [12]) [%]	zone of inhibition at 100 µg/disc (Candida albicans [13]) [mm]
Brc1ccc(-c2nnc(C34CC5CC(CC(C5)C3)C4)o2)cc1	< 10	14	< 10	< 10	< 10	11.6	13.15	13.01	–	–	–	–	–	–
C1C2CC3CC1CC(Nc1nnc(C45CC6CC(CC(C6)C4)C5)s1)(C2)C3	< 10	< 10	< 10	–	18	31.6	39.65	44.14	2 (≈ 5.41 µM)	–	–	–	–	–
O=[N+]([O-])c1ccc(-c2nnc(NC34CC5CC(CC(C5)C3)C4)s2)cc1	16	18	17	12	< 10	9.11	10.1	10.74	–	2 (≈ 5.61 µM)	2 (≈ 5.61 µM)	1 (≈ 2.81 µM)	–	–
O=[N+]([O-])c1ccc(-c2nnc(C34CC5CC(CC(C5)C3)C4)o2)c(Cl)c1	< 10	14	10	10	< 10	19.69	21.65	19.34	–	–	–	–	–	–
O=[N+]([O-])c1cc(-c2nnc(C34CC5CC(CC(C5)C3)C4)o2)cc([N+](=O)[O-])c1	< 10	< 10	< 10	< 10	< 10	4.16	5.22	3.66	–	–	–	–	–	–
Clc1ccc(-c2nnc(C34CC5CC(CC(C5)C3)C4)o2)cc1	< 10	13	10	< 10	< 10	34.5	44.66	50.71	–	–	–	–	–	–
O=C(NNC(=S)NC12CC3CC(CC(C3)C1)C2)c1ccc(Br)cc1	< 10	10	< 10	< 10	< 10	–	2.34	–	–	–	–	–	–	–
O=C(NNC(=S)NC12CC3CC(CC(C3)C1)C2)c1ccc([N+](=O)[O-])cc1	20	24	19	15	< 10	0.76	–	–	–	1 (≈ 2.67 µM)	0.5 (≈ 1.34 µM)	2 (≈ 5.34 µM)	–	–
O=C(NNC(=S)NC12CC3CC(CC(C3)C1)C2)c1ccc(Cl)cc1	< 10	13	< 10	< 10	< 10	9.11	–	–	–	–	–	–	–	–
Fc1ccc(-c2nnc(NC34CC5CC(CC(C5)C3)C4)s2)cc1	14	10	10	< 10	< 10	18.02	35.55	39.35	–	–	–	–	–	–
O=[N+]([O-])c1ccc(-c2nnc(C34CC5CC(CC(C5)C3)C4)o2)cc1	< 10	< 10	< 10	< 10	< 10	9.92	13.56	12.08	–	–	–	–	–	–
Fc1ccc(-c2nnc(C34CC5CC(CC(C5)C3)C4)o2)cc1	< 10	12	< 10	< 10	< 10	11.72	29.15	38.62	–	–	–	–	–	–
c1ccc(-c2nnc(C34CC5CC(CC(C5)C3)C4)o2)cc1	< 10	< 10	< 10	< 10	< 10	23.16	31.28	34.5	–	–	–	–	–	–
c1csc(-c2nnc(C34CC5CC(CC(C5)C3)C4)o2)c1	14	18	11	12	16	35.95	49.77	63.72	2 (≈ 6.98 µM)	–	2 (≈ 6.98 µM)	–	–	–
O=C(NNC(=S)NC12CC3CC(CC(C3)C1)C2)C12CC3CC(CC(C3)C1)C2	< 10	< 10	< 10	< 10	16	11.34	13.08	10.12	4 (≈ 10.3 µM)	–	–	–	–	–
c1ccc(-c2nnc(NC34CC5CC(CC(C5)C3)C4)s2)cc1	< 10	< 10	12	< 10	< 10	19.69	34.05	33.53	–	–	–	–	–	–
O=C(NNC(=S)NC12CC3CC(CC(C3)C1)C2)c1ccccc1	< 10	22	16	< 10	< 10	2.32	1.8	–	–	–	1 (≈ 3.04 µM)	4 (≈ 12.1 µM)	–	–
Clc1ccc(-c2nnc(NC34CC5CC(CC(C5)C3)C4)s2)cc1	18	16	12	< 10	< 10	21.63	37.02	37.11	–	2 (≈ 5.78 µM)	–	–	–	–
COc1ccc2c(c1)c(CC(=O)O)c(C)n2C(=O)c1ccc(Cl)cc1 [INDOMETHACIN]	–	–	–	–	–	–	–	–	–	–	–	–	60.4	–
C1C2CC3CC1CC(c1nnc(C45CC6CC(CC(C6)C4)C5)o1)(C2)C3	< 10	< 10	< 10	< 10	10	44.27	68.97	71.52	–	–	–	–	–	–
COc1ccc(-c2nnc(C34CC5CC(CC(C5)C3)C4)o2)cc1OC	18	24	12	< 10	< 10	36.73	53.61	70.2	–	2 (≈ 5.88 µM)	0.5 (≈ 1.47 µM)	–	–	–
c1csc(-c2nnc(NC34CC5CC(CC(C5)C3)C4)s2)c1	< 10	10	< 10	< 10	< 10	15.43	28.62	37.52	–	–	–	–	–	–
Clc1ccccc1C(c1ccccc1)(c1ccccc1)n1ccnc1 [CLOTRIMAZOLE]	–	–	–	–	–	–	–	–	2 (≈ 5.8 µM)	–	–	–	–	21
Brc1ccc(-c2nnc(NC34CC5CC(CC(C5)C3)C4)s2)cc1	< 10	< 10	< 10	< 10	< 10	12.51	13.38	14.16	–	–	–	–	–	–
O=C(NNC(=S)NC12CC3CC(CC(C3)C1)C2)c1ccc(F)cc1	< 10	13	< 10	< 10	< 10	–	–	–	–	–	–	–	–	–
O=C(NNC(=S)NC12CC3CC(CC(C3)C1)C2)c1cccs1	< 10	18	10	< 10	< 10	0.96	2.16	–	–	–	4 (≈ 11.9 µM)	–	–	–
